From ChEMBL document CHEMBL3808379, “Isouronium and N-hydroxyguanidinium derivatives as Cell growth inhibitors: A comparative study” (Eur J Med Chem, 2016)

Legend:
[1] = tested on: N=C(N)Oc1ccc(Sc2ccc(O)cc2)cc1; experiment: Inhibition of bovine brain tubulin polymerization assessed as rate of tubulin polymerization at 1 mM mesured at 30 s intervals for 60 mins by spectrophotometric analysis (reference value: 3.647 mOD/min); details: Bos taurus
[2] = Cell cycle arrest in human Kelly cells assessed as accumulation at S phase at 25 uM after 48 hrs by propidium iodide staining-based flow cytometric analysis (reference value: 19.05 +/- 2.11%); format: functional
[3] = Cell cycle arrest in human Kelly cells assessed as accumulation at polyploid Gn phase at 50 uM after 72 hrs by propidium iodide staining-based flow cytometric analysis (reference value: 13.07 +/- 0.25%); format: functional
[4] = Cell cycle arrest in human Kelly cells assessed as accumulation at G2/M phase at 25 uM after 72 hrs by propidium iodide staining-based flow cytometric analysis (reference value: 13.84 +/- 0.76%); format: functional
[5] = Cytotoxicity against human Kelly cells assessed as cell viability reduction incubated for 72 hrs by alamar blue assay; format: functional, cell-based
Summary of the method: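 Kelly cells, 6000 per well, were allowed to attach for 24 h, then treated in triplicate at 0.1–100 µM final or with ddH2O vehicle for 72 h at 37 °C. AlamarBlue was added for 4.5 h in the dark and fluorescence read at ex 544/em 590 nm. Blank-subtracted % of vehicle; IC50 from a sigmoidal dose-response fit; ≥3 independent experiments.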

[6] = Cell cycle arrest in human Kelly cells assessed as accumulation at G0/G1 phase at 25 uM after 48 hrs by propidium iodide staining-based flow cytometric analysis (reference value: 52.54 +/- 2.32%); format: functional
[7] = Cell cycle arrest in human Kelly cells assessed as accumulation at G0/G1 phase at 25 uM after 72 hrs by propidium iodide staining-based flow cytometric analysis (reference value: 46.82 +/- 1.46%); format: functional
[8] = Cell cycle arrest in human Kelly cells assessed as accumulation at G2/M phase at 50 uM after 48 hrs by propidium iodide staining-based flow cytometric analysis (reference value: 13.68 +/- 0.74%); format: functional
[9] = Cell cycle arrest in human Kelly cells assessed as accumulation at G2/M phase at 25 uM after 24 hrs by propidium iodide staining-based flow cytometric analysis (reference value: 13.12 +/- 0.93%); format: functional
[10] = Cytotoxicity against human HL60 cells assessed as cell viability reduction incubated for 72 hrs by alamar blue assay; format: functional, cell-based; details: HL-60, 72 h
Summary of the method: (§1)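 HL-60 cells in log phase, 40,000 per well, were treated in triplicate with compound at 10–100 µM (final, 1:100 from ddH2O stocks) or 1% ddH2O vehicle for 72 h at 37 °C. AlamarBlue was then added for 4.5 h in the dark and fluorescence read at ex 544/em 590 nm. Viability is blank-subtracted and expressed as % of vehicle. IC50 comes from a sigmoidal fit; ≥3 independent experiments.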

[11] = Cell cycle arrest in human Kelly cells assessed as accumulation at G0/G1 phase at 50 uM after 48 hrs by propidium iodide staining-based flow cytometric analysis (reference value: 52.54 +/- 2.32%); format: functional
[12] = Cell cycle arrest in human Kelly cells assessed as accumulation at pre-G1 phase at 25 uM after 48 hrs by propidium iodide staining-based flow cytometric analysis (reference value: 5.88 +/- 1.13%); format: functional
[13] = Cell cycle arrest in human Kelly cells assessed as accumulation at pre-G1 phase at 50 uM after 24 hrs by propidium iodide staining-based flow cytometric analysis (reference value: 6.12 +/- 0.95%); format: functional
[14] = Cell cycle arrest in human Kelly cells assessed as accumulation at pre-G1 phase at 25 uM after 24 hrs by propidium iodide staining-based flow cytometric analysis (reference value: 6.12 +/- 0.95%); format: functional
[15] = Cell cycle arrest in human Kelly cells assessed as accumulation at polyploid Gn phase at 50 uM after 48 hrs by propidium iodide staining-based flow cytometric analysis (reference value: 8.97 +/- 1.27%); format: functional
[16] = Cell cycle arrest in human Kelly cells assessed as accumulation at S phase at 50 uM after 72 hrs by propidium iodide staining-based flow cytometric analysis (reference value: 16.29 +/- 0.81%); format: functional
[17] = Cell cycle arrest in human Kelly cells assessed as accumulation at pre-G1 phase at 25 uM after 72 hrs by propidium iodide staining-based flow cytometric analysis (reference value: 10.21 +/- 2.85%); format: functional
[18] = Cell cycle arrest in human Kelly cells assessed as accumulation at G0/G1 phase at 25 uM after 24 hrs by propidium iodide staining-based flow cytometric analysis (reference value: 52.37 +/- 1.44%); format: functional
[19] = Cell cycle arrest in human Kelly cells assessed as accumulation at S phase at 25 uM after 72 hrs by propidium iodide staining-based flow cytometric analysis (reference value: 16.29 +/- 0.81%); format: functional
[20] = Cell cycle arrest in human Kelly cells assessed as accumulation at G2/M phase at 25 uM after 48 hrs by propidium iodide staining-based flow cytometric analysis (reference value: 13.68 +/- 0.74%); format: functional
[21] = Cell cycle arrest in human Kelly cells assessed as accumulation at pre-G1 phase at 50 uM after 72 hrs by propidium iodide staining-based flow cytometric analysis (reference value: 10.21 +/- 2.85%); format: functional
[22] = Cell cycle arrest in human Kelly cells assessed as accumulation at G2/M phase at 50 uM after 24 hrs by propidium iodide staining-based flow cytometric analysis (reference value: 13.12 +/- 0.93%); format: functional
[23] = Cell cycle arrest in human Kelly cells assessed as accumulation at S phase at 25 uM after 24 hrs by propidium iodide staining-based flow cytometric analysis (reference value: 18.67 +/- 1.9%); format: functional
[24] = Cell cycle arrest in human Kelly cells assessed as accumulation at polyploid Gn phase at 25 uM after 48 hrs by propidium iodide staining-based flow cytometric analysis (reference value: 8.97 +/- 1.27%); format: functional
[25] = Cell cycle arrest in human Kelly cells assessed as accumulation at G2/M phase at 50 uM after 72 hrs by propidium iodide staining-based flow cytometric analysis (reference value: 13.84 +/- 0.76%); format: functional
[26] = Cell cycle arrest in human Kelly cells assessed as accumulation at polyploid Gn phase at 50 uM after 24 hrs by propidium iodide staining-based flow cytometric analysis (reference value: 9.85 +/- 1.54%); format: functional
[27] = Cell cycle arrest in human Kelly cells assessed as accumulation at G0/G1 phase at 50 uM after 72 hrs by propidium iodide staining-based flow cytometric analysis (reference value: 46.82 +/- 1.46%); format: functional
[28] = Cell cycle arrest in human Kelly cells assessed as accumulation at polyploid Gn phase at 25 uM after 24 hrs by propidium iodide staining-based flow cytometric analysis (reference value: 9.85 +/- 1.54%); format: functional
[29] = Cell cycle arrest in human Kelly cells assessed as accumulation at G0/G1 phase at 50 uM after 24 hrs by propidium iodide staining-based flow cytometric analysis (reference value: 52.37 +/- 1.44%); format: functional
[30] = Binding affinity to salmon sperm DNA assessed as increase in thermal melting temperature by spectrophotometric analysis; details: Salmonidae
[31] = Cell cycle arrest in human Kelly cells assessed as accumulation at polyploid Gn phase at 25 uM after 72 hrs by propidium iodide staining-based flow cytometric analysis (reference value: 13.07 +/- 0.25%); format: functional
[32] = Cell cycle arrest in human Kelly cells assessed as accumulation at S phase at 50 uM after 48 hrs by propidium iodide staining-based flow cytometric analysis (reference value: 19.05 +/- 2.11%); format: functional
[33] = Cell cycle arrest in human Kelly cells assessed as accumulation at pre-G1 phase at 50 uM after 48 hrs by propidium iodide staining-based flow cytometric analysis (reference value: 5.88 +/- 1.13%); format: functional
[34] = Cell cycle arrest in human Kelly cells assessed as accumulation at S phase at 50 uM after 24 hrs by propidium iodide staining-based flow cytometric analysis (reference value: 18.67 +/- 1.9%); format: functional
[35] = Dissociation constant, pKa of the compound; format: physicochemical
[36] = Cell cycle arrest in human HL60 cells assessed as accumulation at G2/M phase at 50 uM after 24 hrs by propidium iodide staining-based flow cytometric analysis (reference value: 16.73 +/- 0.59%); format: functional; details: HL-60
[37] = Cell cycle arrest in human HL60 cells assessed as accumulation at S phase at 50 uM after 72 hrs by propidium iodide staining-based flow cytometric analysis (reference value: 23.58 +/- 1.38%); format: functional; details: HL-60
[38] = Cell cycle arrest in human HL60 cells assessed as accumulation at G0/G1 phase at 50 uM after 48 hrs by propidium iodide staining-based flow cytometric analysis (reference value: 58.77 +/- 2.33%); format: functional; details: HL-60
[39] = Cell cycle arrest in human HL60 cells assessed as accumulation at S phase at 50 uM after 24 hrs by propidium iodide staining-based flow cytometric analysis (reference value: 24.46 +/- 1.15%); format: functional; details: HL-60
[40] = Cell cycle arrest in human HL60 cells assessed as accumulation at G0/G1 phase at 50 uM after 72 hrs by propidium iodide staining-based flow cytometric analysis (reference value: 59.5 +/- 1.5%); format: functional; details: HL-60
[41] = Cell cycle arrest in human HL60 cells assessed as accumulation at pre-G1 phase at 50 uM after 24 hrs by propidium iodide staining-based flow cytometric analysis (reference value: 0.81 +/- 0.11%); format: functional; details: HL-60
[42] = Cell cycle arrest in human HL60 cells assessed as accumulation at G2/M phase at 50 uM after 48 hrs by propidium iodide staining-based flow cytometric analysis (reference value: 11.35 +/- 1.05%); format: functional; details: HL-60
[43] = Cell cycle arrest in human HL60 cells assessed as accumulation at pre-G1 phase at 50 uM after 48 hrs by propidium iodide staining-based flow cytometric analysis (reference value: 1.41 +/- 0.32%); format: functional; details: HL-60
[44] = Cell cycle arrest in human HL60 cells assessed as accumulation at G0/G1 phase at 50 uM after 24 hrs by propidium iodide staining-based flow cytometric analysis (reference value: 56.05 +/- 1.4%); format: functional; details: HL-60
[45] = Cytotoxicity against human HL60 cells assessed as cell viability reduction at 100 uM incubated for 72 hrs by alamar blue assay; format: functional; details: HL-60, 72 h
Summary of the method: as §1

[46] = Cell cycle arrest in human HL60 cells assessed as accumulation at G2/M phase at 50 uM after 72 hrs by propidium iodide staining-based flow cytometric analysis (reference value: 10.53 +/- 0.81%); format: functional; details: HL-60
[47] = Cell cycle arrest in human HL60 cells assessed as accumulation at polyploid Gn phase at 50 uM after 24 hrs by propidium iodide staining-based flow cytometric analysis (reference value: 2.96 +/- 0.79%); format: functional; details: HL-60
[48] = Cell cycle arrest in human HL60 cells assessed as accumulation at pre-G1 phase at 50 uM after 72 hrs by propidium iodide staining-based flow cytometric analysis (reference value: 2.21 +/- 0.57%); format: functional; details: HL-60
[49] = Cell cycle arrest in human HL60 cells assessed as accumulation at polyploid Gn phase at 50 uM after 72 hrs by propidium iodide staining-based flow cytometric analysis (reference value: 3.43 +/- 0.48%); format: functional; details: HL-60
[50] = Cell cycle arrest in human HL60 cells assessed as accumulation at polyploid Gn phase at 50 uM after 48 hrs by propidium iodide staining-based flow cytometric analysis (reference value: 3.02 +/- 0.56%); format: functional; details: HL-60
[51] = Cell cycle arrest in human HL60 cells assessed as accumulation at S phase at 50 uM after 48 hrs by propidium iodide staining-based flow cytometric analysis (reference value: 24.29 +/- 1.37%); format: functional; details: HL-60

## Tubulin (Bos taurus) (from UniProt Q6B856+Q862L2+Q862F3)
[1]
  Vmax: 2.63 mOD/minute

## N=C(N)Oc1ccc(Oc2ccc(O)cc2)cc1
[2]
  Activity: 27.5%
[3]
  Activity: 2.69%
[4]
  Activity: 5.04%
[5]
  IC50: 17.3 µM
[6]
  Activity: 22.2%
[7]
  Activity: 26.2%
[8]
  Activity: 3.5%
[9]
  Activity: 11.3%
[10]
  IC50: 36.9 µM
[11]
  Activity: 25.2%
[12]
  Activity: 38%
[13]
  Activity: 24.3%
[14]
  Activity: 20.4%
[15]
  Activity: 4.19%
[16]
  Activity: 17.3%
[17]
  Activity: 48.4%
[18]
  Activity: 31.2%
[19]
  Activity: 16.4%
[20]
  Activity: 7.65%
[21]
  Activity: 49.5%
[22]
  Activity: 8.23%
[23]
  Activity: 25.6%
[24]
  Activity: 6.91%
[25]
  Activity: 2.44%
[26]
  Activity: 7.77%
[27]
  Activity: 29%
[28]
  Activity: 13.5%
[29]
  Activity: 42.1%
[30]
  ΔTm: 4 °C
[31]
  Activity: 4.09%
[32]
  Activity: 11.7%
[33]
  Activity: 50.7%
[34]
  Activity: 16%

## c1ccc(NC2=NCCN2)cc1
[35]
  pKa: 9.16

## N=C(N)Oc1ccc(Cc2ccc(O)cc2)cc1
[10]
  IC50: > 100 µM
[30]
  ΔTm: 2 °C

## N=C(N)Oc1ccc(Cc2ccc(OC(=N)N)cc2)cc1
[10]
  IC50: > 100 µM
[30]
  ΔTm: 4 °C

## N=C(N)Oc1ccccc1
[35]
  pKa: 8.29

## N=C(N)Oc1ccc(NC(=O)c2ccc(OC(=N)N)cc2)cc1
[5]
  IC50: > 100 µM
[10]
  IC50: > 100 µM
[30]
  ΔTm: 2 °C

## N=C(N)Oc1ccc(Sc2ccc(OC(=N)N)cc2)cc1
[5]
  IC50: 28.7 µM
[36]
  Activity: 18.1%
[37]
  Activity: 15.6%
[38]
  Activity: 38.3%
[39]
  Activity: 26.9%
[10]
  IC50: 57.4 µM
[40]
  Activity: 35.5%
[41]
  Activity: 1.46%
[42]
  Activity: 29.1%
[43]
  Activity: 2.25%
[44]
  Activity: 52%
[45]
  inhibition at 100 µM: 95.8%
[46]
  Activity: 21.9%
[47]
  Activity: 3.11%
[48]
  Activity: 4.87%
[30]
  ΔTm: 6 °C
[49]
  Activity: 22%
[50]
  Activity: 8.42%
[51]
  Activity: 21.9%

## N=C(N)Nc1ccccc1 [PHENYLGUANIDINE]
[35]
  pKa: 10.9
